The source made the active and inactive calls. The rule behind the calls is not given here.
Key:
[1] = biological target: T1, Protein cereblon/Induced myeloid leukemia cell differentiation protein Mcl-1 (Homo sapiens, UniProt Q07820+Q96SW2); assay: Induction of CRBN-mediated Mcl-1 degradation in human HeLa cells assessed as decrease in Mcl-1 level at 1 uM after 12 hrs by Western blot analysis relative to control; type: cell-based; parameters: scale not given: the % may be the effect or the level left
T1 sequence (Q07820 whole entry, looked up): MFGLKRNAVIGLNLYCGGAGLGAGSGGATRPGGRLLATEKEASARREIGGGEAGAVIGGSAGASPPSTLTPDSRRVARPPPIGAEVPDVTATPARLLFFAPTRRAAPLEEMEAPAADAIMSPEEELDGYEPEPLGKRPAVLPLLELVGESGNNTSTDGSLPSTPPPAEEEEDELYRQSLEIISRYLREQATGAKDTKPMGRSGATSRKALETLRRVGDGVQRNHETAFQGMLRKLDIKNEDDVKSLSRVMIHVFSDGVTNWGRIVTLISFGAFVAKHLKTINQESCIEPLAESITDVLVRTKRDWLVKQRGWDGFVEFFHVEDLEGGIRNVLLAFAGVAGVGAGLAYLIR
T1 sequence (Q96SW2 whole entry, looked up): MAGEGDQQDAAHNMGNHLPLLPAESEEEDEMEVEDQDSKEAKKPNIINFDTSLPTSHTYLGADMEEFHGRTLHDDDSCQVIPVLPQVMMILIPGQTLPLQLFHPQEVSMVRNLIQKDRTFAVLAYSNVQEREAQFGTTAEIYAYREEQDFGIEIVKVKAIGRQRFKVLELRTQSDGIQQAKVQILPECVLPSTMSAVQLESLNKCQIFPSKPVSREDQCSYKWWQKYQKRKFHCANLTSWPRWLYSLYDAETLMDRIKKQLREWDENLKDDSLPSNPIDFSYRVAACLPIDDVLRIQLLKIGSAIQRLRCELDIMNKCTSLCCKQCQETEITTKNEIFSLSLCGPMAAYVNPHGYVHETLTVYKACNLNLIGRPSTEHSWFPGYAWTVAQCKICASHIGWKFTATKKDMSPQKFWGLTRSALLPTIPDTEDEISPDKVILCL

[2] = biological target: T1, Protein cereblon/Induced myeloid leukemia cell differentiation protein Mcl-1; assay: Induction of CRBN-mediated Mcl-1 degradation in human HeLa cells assessed as relative abundance at 10 uM measured at 2 hrs by Western blot analysis (reference value: 1); type: cell-based
In short: (§1)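 HeLa cells in DMEM with 10% FBS, exposed to 10 µM compound over a 0–24 h time course. Mcl-1 and Bcl-2 detected by immunoblot (NP-40 lysis, BCA-equalized SDS-PAGE, PVDF, ECL) and quantified relative to DMSO control; mean ± s.d., n=3 independent samples.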

[3] = biological target: T1, Protein cereblon/Induced myeloid leukemia cell differentiation protein Mcl-1; assay: Induction of CRBN-mediated Mcl-1 degradation in human HeLa cells assessed as relative abundance at 10 uM after 12 hrs by Western blot analysis (reference value: 1); type: cell-based
[4] = biological target: T1, Protein cereblon/Induced myeloid leukemia cell differentiation protein Mcl-1; assay: Induction of CRBN-mediated Mcl-1 degradation in human HeLa cells assessed as relative abundance at 0.3 uM after 12 hrs by Western blot analysis (reference value: 1); type: cell-based
[5] = biological target: T1, Protein cereblon/Induced myeloid leukemia cell differentiation protein Mcl-1; assay: Induction of CRBN-mediated Mcl-1 degradation in human HeLa cells at 10 uM by Western blot analysis; type: cell-based; settings: TDE = time-dependent effect
[6] = biological target: T2, Protein cereblon/Apoptosis regulator Bcl-2 (Homo sapiens, UniProt P10415+Q96SW2); assay: Induction of CRBN-mediated Bcl-2 degradation in human HeLa cells assessed as relative abundance at 0.1 uM after 12 hrs by Western blot analysis (reference value: 1); type: cell-based
T2 sequence (P10415 whole entry, looked up): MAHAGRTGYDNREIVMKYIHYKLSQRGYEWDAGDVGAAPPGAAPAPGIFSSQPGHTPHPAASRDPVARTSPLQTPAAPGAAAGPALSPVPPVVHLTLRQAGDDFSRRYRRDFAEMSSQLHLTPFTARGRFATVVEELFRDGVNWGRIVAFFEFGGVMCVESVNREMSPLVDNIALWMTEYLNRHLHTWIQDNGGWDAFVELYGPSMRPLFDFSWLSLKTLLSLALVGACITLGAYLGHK
T2 sequence (Q96SW2 whole entry, looked up): as the sequence (Q96SW2 whole entry, looked up) above

[7] = biological target: T1, Protein cereblon/Induced myeloid leukemia cell differentiation protein Mcl-1; assay: Induction of CRBN-mediated Mcl-1 degradation in human HeLa cells assessed as relative abundance at 10 uM measured at 4 hrs by Western blot analysis (reference value: 1); type: cell-based; in short: as §1
[8] = biological target: T2, Protein cereblon/Apoptosis regulator Bcl-2; assay: Induction of CRBN-mediated Bcl-2 degradation in human HeLa cells assessed as relative abundance at 10 uM measured at 4 hrs by Western blot analysis (reference value: 1); type: cell-based; in short: as §1
[9] = biological target: Protein cereblon/E3 ubiquitin-protein ligase Mdm2 (Homo sapiens) (UniProt Q00987+Q96SW2); assay: Induction of CRBN-mediated MDM2 degradation in human HeLa cells at 10 uM incubated for 12 hrs by Western blot analysis; type: cell-based
Sequence of Protein cereblon/E3 ubiquitin-protein ligase Mdm2 (Homo sapiens) (Q00987 whole entry, looked up): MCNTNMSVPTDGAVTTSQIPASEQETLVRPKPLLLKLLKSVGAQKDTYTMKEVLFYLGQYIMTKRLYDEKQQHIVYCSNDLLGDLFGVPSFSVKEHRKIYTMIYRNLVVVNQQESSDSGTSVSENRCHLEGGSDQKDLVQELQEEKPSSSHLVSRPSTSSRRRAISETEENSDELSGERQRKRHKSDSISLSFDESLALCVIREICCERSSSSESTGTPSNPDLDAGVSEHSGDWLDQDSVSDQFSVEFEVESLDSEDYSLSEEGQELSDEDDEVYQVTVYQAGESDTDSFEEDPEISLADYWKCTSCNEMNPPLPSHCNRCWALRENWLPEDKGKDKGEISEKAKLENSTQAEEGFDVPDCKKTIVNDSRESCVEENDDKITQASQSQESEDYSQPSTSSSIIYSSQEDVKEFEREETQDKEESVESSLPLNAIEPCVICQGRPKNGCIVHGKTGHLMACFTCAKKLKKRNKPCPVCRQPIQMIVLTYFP
Sequence of Protein cereblon/E3 ubiquitin-protein ligase Mdm2 (Homo sapiens) (Q96SW2 whole entry, looked up): as the sequence (Q96SW2 whole entry, looked up) above

[10] = biological target: T2, Protein cereblon/Apoptosis regulator Bcl-2; assay: Induction of CRBN-mediated Bcl-2 degradation in human HeLa cells assessed as relative abundance at 10 uM measured at 20 hrs by Western blot analysis (reference value: 1); type: cell-based; in short: as §1
[11] = biological target: T2, Protein cereblon/Apoptosis regulator Bcl-2; assay: Induction of CRBN-mediated Bcl-2 degradation in human HeLa cells assessed as relative abundance at 10 uM measured at 24 hrs by Western blot analysis (reference value: 1); type: cell-based; in short: as §1
[12] = biological target: Induced myeloid leukemia cell differentiation protein Mcl-1 (Homo sapiens, UniProt Q07820); assay: Inhibition of biotinylated Bim peptide (81 to 106 residues) binding to His-tagged human Mcl-1 expressed in Escherichia coli BL21 (DE3) cells preincubated for 1 hr followed by biotinylated Bim peptide addition measured after 2 hrs by ELISA
Sequence of Induced myeloid leukemia cell differentiation protein Mcl-1 (Q07820 whole entry, the tested form may be a part): as the sequence (Q07820 whole entry, looked up) above
In short: (§2)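 Inhibitor serially diluted (100–0.1 µM) from 10 mM DMSO stock, preincubated 1 h with 200 nM His-tagged protein in PBS (final DMSO 4%), then added 2 h to streptavidin plates holding biotin-Bim (plated at 0.09 mg/mL). Incubations at 4 °C. Detection with HRP anti-His, TMB 30 min, H2SO4 stop, A450. IC50 averaged from three independent experiments, with SD.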

[13] = biological target: T1, Protein cereblon/Induced myeloid leukemia cell differentiation protein Mcl-1; assay: Induction of CRBN-mediated Mcl-1 degradation in human HeLa cells assessed as relative abundance at 0.1 uM after 12 hrs by Western blot analysis (reference value: 1); type: cell-based
[14] = biological target: T2, Protein cereblon/Apoptosis regulator Bcl-2; assay: Induction of CRBN-mediated Bcl-2 degradation in human HeLa cells assessed as relative abundance at 10 uM measured at 8 hrs by Western blot analysis (reference value: 1); type: cell-based; in short: as §1
[15] = biological target: T1, Protein cereblon/Induced myeloid leukemia cell differentiation protein Mcl-1; assay: Induction of CRBN-mediated Mcl-1 degradation in human HeLa cells assessed as relative abundance at 3 uM after 12 hrs by Western blot analysis (reference value: 1); type: cell-based
[16] = biological target: T1, Protein cereblon/Induced myeloid leukemia cell differentiation protein Mcl-1; assay: Induction of CRBN-mediated Mcl-1 degradation in human HeLa cells assessed as relative abundance at 10 uM measured at 20 hrs by Western blot analysis (reference value: 1); type: cell-based; in short: as §1
[17] = biological target: T2, Protein cereblon/Apoptosis regulator Bcl-2; assay: Induction of CRBN-mediated Bcl-2 degradation in human HeLa cells assessed as relative abundance at 10 uM after 12 hrs by Western blot analysis (reference value: 1); type: cell-based
[18] = biological target: T1, Protein cereblon/Induced myeloid leukemia cell differentiation protein Mcl-1; assay: Induction of CRBN-mediated Mcl-1 degradation in human HeLa cells assessed as relative abundance at 1 uM after 12 hrs by Western blot analysis (reference value: 1); type: cell-based
NCI-H23 = assay: Cytotoxicity against human H23 cells incubated for 24 hrs by CCK8 assay; type: functional, cell-based
In short: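 H23 cells seeded at 4 × 10^4 per mL in RPMI with 10% FBS, L-glutamine and pen/strep. Treated 24 h at various concentrations or with DMSO vehicle (0.05%). Viability read by CCK8 and normalized against cell-free background and untreated cultures; mean ± s.e.m., n=3.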

[19] = biological target: T2, Protein cereblon/Apoptosis regulator Bcl-2; assay: Induction of CRBN-mediated Bcl-2 degradation in human HeLa cells assessed as relative abundance at 0.3 uM after 12 hrs by Western blot analysis (reference value: 1); type: cell-based
[20] = biological target: T1, Protein cereblon/Induced myeloid leukemia cell differentiation protein Mcl-1; assay: Protac activity at CRBN/Mcl-1 in human HeLa cell lysates assessed as ternary complex formation by Western blot analysis based pull-down assay; type: subcellular; settings: Lysate
In short: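 HeLa lysate (25×10^6 cells, 1% Triton X-100 IP buffer), 1 mg total protein, incubated overnight with 1 µg CRBN antibody across a compound concentration gradient. Capture on protein A+G agarose, three Triton washes, boiled in loading buffer. Mcl-1, Bcl-2 and CRBN detected by immunoblotting. n=3 independent samples.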

[21] = biological target: T1, Protein cereblon/Induced myeloid leukemia cell differentiation protein Mcl-1; assay: Induction of CRBN-mediated Mcl-1 degradation in human K562 cells incubated for 12 hrs by Western blot analysis; type: cell-based
In short: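 K562 cells kept in RPMI1640 with 10% FBS at 37 °C, 5% CO2. After compound treatment, cells lysed in NP-40 buffer with protease inhibitors. Equal protein run on SDS-PAGE, then immunoblotted; protein levels quantified from the blots.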

[22] = biological target: T1, Protein cereblon/Induced myeloid leukemia cell differentiation protein Mcl-1; assay: Induction of CRBN-mediated Mcl-1 degradation in human HeLa cells after 12 hrs by Western blot analysis; type: cell-based
[23] = biological target: Apoptosis regulator Bcl-2 (Homo sapiens, UniProt P10415); assay: Inhibition of biotinylated Bim peptide (81 to 106 residues) binding to His-tagged human Bcl-2 expressed in Escherichia coli BL21 (DE3) cells preincubated for 1 hr followed by biotinylated Bim peptide addition measured after 2 hrs by ELISA; in short: as §2
Sequence of Apoptosis regulator Bcl-2 (P10415 whole entry, the tested form may be a part): as the sequence (P10415 whole entry, looked up) above

[24] = biological target: T1, Protein cereblon/Induced myeloid leukemia cell differentiation protein Mcl-1; assay: Induction of CRBN-mediated Mcl-1 degradation in human HeLa cells at 10 uM pretreated with Bcl-2 inhibitor Nap-1 followed by compound addition by Western blot analysis; type: cell-based
[25] = biological target: T1, Protein cereblon/Induced myeloid leukemia cell differentiation protein Mcl-1; assay: Induction of CRBN-mediated Mcl-1 degradation in human HeLa cells assessed as relative abundance at 10 uM measured at 8 hrs by Western blot analysis (reference value: 1); type: cell-based; in short: as §1

Work on `O=C(CCCCC(=O)NCCN1C(=O)c2cccc3c(Sc4ccc(Br)cc4)ccc(c23)C1=O)NCCCCCCNc1cccc2c1C(=O)N(C1CCC(=O)NC1=O)C2=O` (stereo unspecified) yielded an Activity [1] of 70%, a fold change (FC) [2] of 1.1 and a fold change (FC) [3] of 0.1 to 0.2. The fold change (FC) [4] was 0.9, the Activity [5] was “Tde” and the fold change (FC) [6] was 0.9. The fold change (FC) [7] was 1.1, the fold change (FC) [8] was 1.1 and the Activity [9] was “inactive”. For the same compound, the fold change (FC) [10] was 1, the fold change (FC) [11] was 0.9 and the IC50 [12] was 780 nM. For the same compound, the fold change (FC) [13] was 1.1, the fold change (FC) [14] was 1 and the fold change (FC) [15] was 0.1. For the same compound, the fold change (FC) [16] was 0.8, the fold change (FC) [17] was 0.8 to 1 and the fold change (FC) [18] was 0.3. The Activity (NCI-H23) was “Active”, the fold change (FC) [19] was 1 and the Activity [20] was “Dose-dependent effect”. The Activity [21] was “Active”, the Activity [22] was “Dose-dependent effect” and the IC50 [23] was 540 nM. For the same compound, the Activity [24] was “inactive” and the fold change (FC) [25] was 0.7.

— ChEMBL document CHEMBL4321796, “Proteolysis Targeting Chimeras for the Selective Degradation of Mcl-1/Bcl-2 Derived from Nonselective Target Binding Ligands” (J Med Chem, 2019)
